# Assay results: ChEMBL document CHEMBL2163301, “Substrates for efficient fluorometric screening employing the NAD-dependent sirtuin 5 lysine deacylase (KDAC) enzyme” (J Med Chem, 2012)
# Activity calls are given as the source filed them. The rule behind the calls is not given here.
# Target: T1, NAD-dependent protein deacetylase sirtuin-1 (Homo sapiens) (UniProt Q96EB6)
# T1 sequence (whole entry): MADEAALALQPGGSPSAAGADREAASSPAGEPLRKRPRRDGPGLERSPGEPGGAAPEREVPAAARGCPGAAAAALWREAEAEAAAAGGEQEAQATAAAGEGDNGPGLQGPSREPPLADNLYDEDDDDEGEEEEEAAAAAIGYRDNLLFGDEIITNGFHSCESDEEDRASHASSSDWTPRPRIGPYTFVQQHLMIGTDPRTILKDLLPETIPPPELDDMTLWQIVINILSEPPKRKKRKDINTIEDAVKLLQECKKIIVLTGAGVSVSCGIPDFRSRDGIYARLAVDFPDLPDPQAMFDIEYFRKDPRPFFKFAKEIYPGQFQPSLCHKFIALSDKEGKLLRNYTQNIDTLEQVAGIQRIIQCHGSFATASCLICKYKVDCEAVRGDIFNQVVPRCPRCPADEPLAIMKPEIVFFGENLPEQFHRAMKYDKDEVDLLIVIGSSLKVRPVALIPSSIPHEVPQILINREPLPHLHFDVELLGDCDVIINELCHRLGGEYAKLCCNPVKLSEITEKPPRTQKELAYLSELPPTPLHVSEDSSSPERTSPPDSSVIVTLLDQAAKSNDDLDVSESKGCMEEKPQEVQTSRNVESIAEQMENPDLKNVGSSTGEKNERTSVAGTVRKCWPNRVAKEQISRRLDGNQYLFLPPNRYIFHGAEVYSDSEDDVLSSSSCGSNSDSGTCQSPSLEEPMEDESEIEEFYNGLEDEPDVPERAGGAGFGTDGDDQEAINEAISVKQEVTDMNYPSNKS
# Experiment: Activity of human truncated SIRT1-GST fusion protein at 50 uM after 1 hr by trypsin developer-based fluorescence assay
# How it was run: (§1)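 Acetylated substrates were each treated with commercial full-length His-tagged SIRT1 or truncated SIRT1-GST fusion, with NAD, in Tris-Cl pH 8.0 buffer containing BSA. End point: 1 h at 37 °C, then nicotinamide (2 mM)/trypsin (0.4 mg/mL) developer for 15–30 min at room temperature. Fluorescence read at ex 360/em 460 nm against no-enzyme control wells.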
row,Structure (SMILES),Activity
1,CC(=O)NCCCC[C@H](NC(=O)[C@H](CCCNC(=N)N)NC(=O)[C@H](C)NC(=O)[C@@H](NC(C)=O)[C@H](C)O)C(=O)Nc1ccc2c(C)cc(=O)oc2c1,Active
2,CC(=O)NCCCC[C@H](NC(C)=O)C(=O)Nc1ccc2c(C)cc(=O)oc2c1,inactive

# Target: T1, NAD-dependent protein deacetylase sirtuin-1 (Homo sapiens)
# Experiment: Activity of human full length SIRT1 enzyme at 50 uM after 1 hr by trypsin developer-based fluorescence assay
# How it was run: as §1
row,Structure (SMILES),Activity
1,CC(=O)NCCCC[C@H](NC(=O)[C@H](CCCNC(=N)N)NC(=O)[C@H](C)NC(=O)[C@@H](NC(C)=O)[C@H](C)O)C(=O)Nc1ccc2c(C)cc(=O)oc2c1,Active
2,CC(=O)NCCCC[C@H](NC(C)=O)C(=O)Nc1ccc2c(C)cc(=O)oc2c1,inactive

# Target: T2, NAD-dependent protein deacetylase sirtuin-7 (Homo sapiens) (UniProt Q9NRC8)
# T2 sequence (whole entry): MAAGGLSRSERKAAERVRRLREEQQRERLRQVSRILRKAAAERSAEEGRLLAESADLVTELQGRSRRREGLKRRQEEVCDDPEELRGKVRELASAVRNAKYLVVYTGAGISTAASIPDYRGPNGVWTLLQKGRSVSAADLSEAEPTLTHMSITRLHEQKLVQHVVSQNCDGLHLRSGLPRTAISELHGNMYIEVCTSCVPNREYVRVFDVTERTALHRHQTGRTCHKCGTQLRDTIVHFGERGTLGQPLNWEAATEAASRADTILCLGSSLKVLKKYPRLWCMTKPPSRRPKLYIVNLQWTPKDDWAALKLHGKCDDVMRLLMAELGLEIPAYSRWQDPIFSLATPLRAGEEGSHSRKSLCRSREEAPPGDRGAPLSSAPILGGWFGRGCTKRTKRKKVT
# Experiment: Activity of recombinant human SIRT7 assessed as deacylation of compound at 50 uM after 1 hr by trypsin developer-based fluorescence assay
# How it was run: (§2)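 Recombinant sirtuin at 1 μg per 50 μL reaction, with SIRT1-GST fusion as the SIRT1 source. Fluorogenic substrate and NAD incubated in Tris-Cl buffer pH 8.0 with BSA (1 mg/mL) for 1 h at 37 °C. Developer with nicotinamide (2 mM) and trypsin (0.4 mg/mL) added, 15–30 min at room temperature. Fluorescence read at ex 360/em 460 nm and normalized to no-enzyme wells. At least two experiments in duplicate.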
row,Structure (SMILES),Activity
1,CC(=O)NCCCC[C@H](NC(=O)[C@H](CCCNC(=N)N)NC(=O)[C@H](C)NC(=O)[C@@H](NC(C)=O)[C@H](C)O)C(=O)Nc1ccc2c(C)cc(=O)oc2c1,inactive
2,CC(=O)NCCCC[C@H](NC(C)=O)C(=O)Nc1ccc2c(C)cc(=O)oc2c1,inactive

# Target: T1, NAD-dependent protein deacetylase sirtuin-1 (Homo sapiens)
# Experiment: Activity of human SIRT1 assessed as deacylation of compound at 50 uM after 1 hr by trypsin developer-based fluorescence assay
# How it was run: as §2
row,Structure (SMILES),Activity
1,CC(=O)NCCCC[C@H](NC(=O)[C@H](CCCNC(=N)N)NC(=O)[C@H](C)NC(=O)[C@@H](NC(C)=O)[C@H](C)O)C(=O)Nc1ccc2c(C)cc(=O)oc2c1,Active
2,CC(=O)NCCCC[C@H](NC(C)=O)C(=O)Nc1ccc2c(C)cc(=O)oc2c1,Active

# Target: NAD-dependent protein deacylase sirtuin-6 (Homo sapiens) (UniProt Q8N6T7)
# Sequence (Q8N6T7 whole entry): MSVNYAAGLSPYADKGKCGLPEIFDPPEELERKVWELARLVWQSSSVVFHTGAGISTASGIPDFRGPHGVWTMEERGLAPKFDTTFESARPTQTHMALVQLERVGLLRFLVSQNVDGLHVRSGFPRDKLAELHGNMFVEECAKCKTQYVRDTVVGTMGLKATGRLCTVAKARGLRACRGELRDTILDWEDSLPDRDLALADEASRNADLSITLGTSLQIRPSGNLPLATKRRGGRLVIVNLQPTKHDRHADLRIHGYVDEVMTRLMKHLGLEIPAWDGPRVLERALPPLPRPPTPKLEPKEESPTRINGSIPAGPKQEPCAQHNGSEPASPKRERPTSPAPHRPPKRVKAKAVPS
# Experiment: Activity of human SIRT6 assessed as deacylation of compound at 50 uM after 1 hr by trypsin developer-based fluorescence assay
# How it was run: as §2
row,Structure (SMILES),Activity
1,CC(=O)NCCCC[C@H](NC(=O)[C@H](CCCNC(=N)N)NC(=O)[C@H](C)NC(=O)[C@@H](NC(C)=O)[C@H](C)O)C(=O)Nc1ccc2c(C)cc(=O)oc2c1,inactive
2,CC(=O)NCCCC[C@H](NC(C)=O)C(=O)Nc1ccc2c(C)cc(=O)oc2c1,inactive

# Target: T3, NAD-dependent protein deacetylase sirtuin-2 (Homo sapiens) (UniProt Q8IXJ6)
# T3 sequence (whole entry): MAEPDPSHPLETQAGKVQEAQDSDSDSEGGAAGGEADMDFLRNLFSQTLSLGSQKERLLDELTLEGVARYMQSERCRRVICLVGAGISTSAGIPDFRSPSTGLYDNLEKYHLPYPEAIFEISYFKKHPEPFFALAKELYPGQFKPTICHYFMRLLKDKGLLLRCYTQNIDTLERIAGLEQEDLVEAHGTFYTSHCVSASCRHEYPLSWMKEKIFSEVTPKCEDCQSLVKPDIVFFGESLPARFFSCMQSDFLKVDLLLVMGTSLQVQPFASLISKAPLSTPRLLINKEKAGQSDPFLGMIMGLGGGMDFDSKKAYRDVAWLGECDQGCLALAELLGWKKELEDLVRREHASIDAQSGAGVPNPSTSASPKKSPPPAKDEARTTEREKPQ
# Experiment: Activity of human SIRT2 assessed as deacylation of compound at 50 uM after 1 hr by trypsin developer-based fluorescence assay
# How it was run: as §2
row,Structure (SMILES),Activity
1,CC(=O)NCCCC[C@H](NC(=O)[C@H](CCCNC(=N)N)NC(=O)[C@H](C)NC(=O)[C@@H](NC(C)=O)[C@H](C)O)C(=O)Nc1ccc2c(C)cc(=O)oc2c1,Active
2,CC(=O)NCCCC[C@H](NC(C)=O)C(=O)Nc1ccc2c(C)cc(=O)oc2c1,Active

# Target: T4, NAD-dependent protein lipoamidase sirtuin-4, mitochondrial (Homo sapiens) (UniProt Q9Y6E7)
# T4 sequence (whole entry): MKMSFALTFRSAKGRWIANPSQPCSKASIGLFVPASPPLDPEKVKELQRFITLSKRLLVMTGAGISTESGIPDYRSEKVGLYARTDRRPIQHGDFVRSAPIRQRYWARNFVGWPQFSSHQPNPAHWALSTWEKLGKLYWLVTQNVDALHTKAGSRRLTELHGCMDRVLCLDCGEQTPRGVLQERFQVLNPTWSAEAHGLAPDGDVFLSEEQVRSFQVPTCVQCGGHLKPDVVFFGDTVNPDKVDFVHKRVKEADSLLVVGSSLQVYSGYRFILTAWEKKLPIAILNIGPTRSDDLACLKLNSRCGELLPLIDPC
# Experiment: Activity of recombinant human SIRT4 assessed as deacylation of compound at 50 uM after 1 hr by trypsin developer-based fluorescence assay
# How it was run: as §2
row,Structure (SMILES),Activity
1,CC(=O)NCCCC[C@H](NC(=O)[C@H](CCCNC(=N)N)NC(=O)[C@H](C)NC(=O)[C@@H](NC(C)=O)[C@H](C)O)C(=O)Nc1ccc2c(C)cc(=O)oc2c1,inactive
2,CC(=O)NCCCC[C@H](NC(C)=O)C(=O)Nc1ccc2c(C)cc(=O)oc2c1,inactive

# Target: NAD-dependent protein deacylase sirtuin-5, mitochondrial (Homo sapiens) (UniProt Q9NXA8)
# Sequence (Q9NXA8 37-310 limits assumed): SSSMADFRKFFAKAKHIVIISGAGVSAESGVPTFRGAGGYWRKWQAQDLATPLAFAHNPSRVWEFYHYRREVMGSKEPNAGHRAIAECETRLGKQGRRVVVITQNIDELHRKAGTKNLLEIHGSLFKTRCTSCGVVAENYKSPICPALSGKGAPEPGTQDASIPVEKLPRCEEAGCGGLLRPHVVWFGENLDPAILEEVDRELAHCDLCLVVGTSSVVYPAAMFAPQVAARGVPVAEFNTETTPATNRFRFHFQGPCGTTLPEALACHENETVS
# Experiment: Activity of human SIRT5 assessed as deacylation of compound at 50 uM after 1 hr by trypsin developer-based fluorescence assay
# How it was run: as §2
row,Structure (SMILES),Activity
1,CC(=O)NCCCC[C@H](NC(=O)[C@H](CCCNC(=N)N)NC(=O)[C@H](C)NC(=O)[C@@H](NC(C)=O)[C@H](C)O)C(=O)Nc1ccc2c(C)cc(=O)oc2c1,inactive
2,CC(=O)NCCCC[C@H](NC(C)=O)C(=O)Nc1ccc2c(C)cc(=O)oc2c1,inactive

# Target: T5, NAD-dependent protein deacetylase sirtuin-3, mitochondrial (Homo sapiens) (UniProt Q9NTG7)
# T5 sequence (whole entry): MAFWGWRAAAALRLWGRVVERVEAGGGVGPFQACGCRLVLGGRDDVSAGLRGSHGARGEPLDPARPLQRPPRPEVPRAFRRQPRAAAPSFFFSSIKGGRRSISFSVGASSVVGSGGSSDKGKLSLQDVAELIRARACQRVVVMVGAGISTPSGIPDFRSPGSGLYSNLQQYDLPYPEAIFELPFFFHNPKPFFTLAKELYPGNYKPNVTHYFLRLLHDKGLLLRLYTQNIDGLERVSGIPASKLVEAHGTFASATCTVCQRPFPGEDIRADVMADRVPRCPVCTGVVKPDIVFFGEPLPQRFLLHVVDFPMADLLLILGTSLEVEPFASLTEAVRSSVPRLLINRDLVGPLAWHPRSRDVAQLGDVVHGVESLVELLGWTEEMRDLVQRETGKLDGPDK
# Experiment: Activity of human SIRT3 assessed as deacylation of compound at 50 uM after 1 hr by trypsin developer-based fluorescence assay
# How it was run: as §2
row,Structure (SMILES),Activity
1,CC(=O)NCCCC[C@H](NC(=O)[C@H](CCCNC(=N)N)NC(=O)[C@H](C)NC(=O)[C@@H](NC(C)=O)[C@H](C)O)C(=O)Nc1ccc2c(C)cc(=O)oc2c1,Active
2,CC(=O)NCCCC[C@H](NC(C)=O)C(=O)Nc1ccc2c(C)cc(=O)oc2c1,Active
